Drawing on ChEMBL document CHEMBL4342526, “Exploration of the Structural Space in 4(3H)-Quinazolinone Antibacterials” (J Med Chem, 2020), this text covers MIC for 60 compounds.

Values after ≈ are worked out from the molar mass of the structure shown. A value given as a limit tells only on which side of the number the result lay.

The test concerns Staphylococcus aureus. The experiment in a line: Antibacterial activity against Staphylococcus aureus ATCC 29213 measured after 16 to 20 hrs by microdilution method. Type of test: functional. In outline:
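CLSI broth microdilution: two-fold serial dilutions in triplicate in cation-adjusted Mueller–Hinton broth with 2% NaCl, inoculum 5 × 10^5 CFU/mL, incubated at 37 °C for 16–20 h. MIC is the lowest concentration preventing visible growth.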
The term MIC denotes the smallest concentration in the dilution series that meets the test's criterion for growth inhibition. Read a high MIC as a less susceptible organism. In the case of `N#Cc1ccc(/C=C/c2nc3ccccc3c(=O)n2-c2cccc(C#N)c2)cc1`, the minimum inhibitory concentration (MIC) was over 128 µg/mL.
In the case of `N#Cc1ccc(/C=C/c2nc3ccccc3c(=O)n2-c2cccc(CN)c2)cc1` it was 32 µg/mL (≈ 84.6 µM).
With `N#Cc1ccc(/C=C/c2nc3ccccc3c(=O)n2-c2cccc(C(=O)O)n2)cc1`, the MIC was over 128 µg/mL.
For `O=C(O)c1cccc(-n2c(/C=C/c3cccnc3F)nc3ccccc3c2=O)c1`, the MIC is over 128 µg/mL.
Consider `N#Cc1ccc(/C=C/c2nc3ccccc3c(=O)n2-c2cccc(NC(=O)NCCc3cnc[nH]3)c2)cc1`, for which the MIC was found to be 16 µg/mL (≈ 31.9 µM).
Regarding `N#Cc1ccc(/C=C/c2nc3ccccc3c(=O)n2-c2cc(F)cc(C(=O)O)c2)cc1`, the MIC was over 128 µg/mL.
As for `COC(=O)c1cccc(-n2c(NCc3ccc(C#N)cc3)nc3ccccc3c2=O)c1`, the figure is 16 µg/mL (≈ 39 µM).
As to `COC(=O)c1cccc(-n2c(/C=C/c3ccc(C#N)cc3)nc3ccccc3c2=O)c1O`, the MIC is over 128 µg/mL.
In the case of `COC(=O)c1cccc(-n2c(/C=C/c3ccc(C#N)cc3)nc3ccccc3c2=O)n1` it was over 128 µg/mL; in that of `N#Cc1ccc(CCc2nc3ccccc3c(=O)n2-c2cccc(C(=O)O)c2)cc1`, 8 µg/mL (≈ 20.2 µM).
Consider `O=C(O)c1cccc(-n2c(/C=C/c3nccs3)nc3ccccc3c2=O)c1`, for which the MIC was over 128 µg/mL.
Compound `COc1ccc(C(=O)O)cc1-n1c(/C=C/c2ccc(C#N)cc2)nc2ccccc2c1=O` yielded an MIC of over 128 µg/mL.
`N#Cc1ccc(/C=C/c2nc3ccccc3c(=O)n2-c2ccc(N)cc2)cc1` returned an MIC of over 128 µg/mL.
On to `O=c1c2ccccc2nc(N2CCCCC2)n1-c1cccc([N+](=O)[O-])c1`, for which the MIC is over 128 µg/mL.
`N#Cc1ccc(/C=C/c2nc3ccccc3c(=O)n2-c2ccccc2C(=O)O)cc1` yielded an MIC of 32 µg/mL (≈ 81.3 µM).
The compound `N#Cc1ccc(COc2nc3ccccc3c(=O)n2-c2cccc(C(=O)O)c2)cc1` returned an MIC of over 128 µg/mL.
In turn, `O=C(O)c1cccc(-n2c(/C=C/c3ccnc(F)c3)nc3ccccc3c2=O)c1` registered an MIC of over 128 µg/mL.
`Nc1cccc(-n2c(N3CCN(c4ccc(Cl)cc4)CC3)nc3ccccc3c2=O)c1`: the minimal inhibitory concentration (MIC) is over 128 µg/mL.
As for `Nc1cccc(-n2c(NCc3ccc(F)cc3)nc3ccccc3c2=O)c1`, the figure is 64 µg/mL (≈ 178 µM).
With `N#Cc1ccc(/C=C/c2nc3ccccc3c(=O)n2-c2ccc3[nH]c(=S)[nH]c3c2)cc1`, the MIC is over 128 µg/mL.
On to `N#Cc1ccc(CNc2nc3ccccc3c(=O)n2-c2cccc([N+](=O)[O-])c2)cc1`, for which the MIC was over 128 µg/mL.
Compound `N#Cc1ccc(/C=C/c2nc3ccccc3c(=O)n2-c2ccc3nc[nH]c3c2)cc1` came in with an MIC of over 128 µg/mL.
As for `N#Cc1ccc(/C=C/c2nc3ccccc3c(=O)n2-c2cc(C(=O)O)ccc2C(F)(F)F)cc1`, the figure is over 128 µg/mL.
`O=C(O)c1cccc(-n2c(/C=C/c3cccnc3)nc3ccccc3c2=O)c1` registered an MIC of over 128 µg/mL.
In turn, `N#Cc1ccc(/C=C/c2nc3ccccc3c(=O)n2-c2cccc(CN3C(=O)c4ccccc4C3=O)c2)cc1` yielded an MIC of over 128 µg/mL.
For the compound `N#Cc1ccc(CNc2nc3ccccc3c(=O)n2-c2cccc(N)c2)cc1`, it took 8 µg/mL (≈ 21.8 µM) to inhibit growth (MIC).
As for `CNCCC(=O)Nc1cccc(-n2c(/C=C/c3ccc(C#N)cc3)nc3ccccc3c2=O)c1`, the figure is over 128 µg/mL.
`O=c1c2ccccc2nc(NCc2ccc(F)cc2)n1-c1cccc([N+](=O)[O-])c1`: the MIC is over 128 µg/mL.
For the compound `N#Cc1ccc(/C=C/c2nc3ccccc3c(=O)n2-c2cccc(N=[N+]=[N-])c2)cc1`, the MIC stood at 16 µg/mL (≈ 41 µM).
In turn, `N#Cc1ccc(CNc2nc3ccccc3c(=O)n2-c2cccc(C(=O)O)c2)cc1` came in with an MIC of over 128 µg/mL.
Consider `O=C(O)c1cccc(-n2c(/C=C/c3ccc[nH]c3=O)nc3ccccc3c2=O)c1`, for which the MIC was over 128 µg/mL.
Consider `N#Cc1ccc(/C=C/c2nc3ccccc3c(=O)n2-c2ccccc2[N+](=O)[O-])cc1`, for which the MIC is over 128 µg/mL.
Consider `O=C(O)c1cccc(-n2c(/C=C/c3ccc(=O)[nH]c3)nc3ccccc3c2=O)c1`, for which the MIC was over 128 µg/mL.
In turn, `O=C(O)c1cccc(-n2c(/C=C/c3cc[n+]([O-])cc3)nc3ccccc3c2=O)c1` had an MIC of over 128 µg/mL.
With `N#Cc1ccc(/C=C/c2nc3ccccc3c(=O)n2-c2cccc(NC(=O)NCc3cnc[nH]3)c2)cc1`, the MIC is over 128 µg/mL.
Compound `O=C(O)c1cccc(-n2c(/C=C/c3ccsc3)nc3ccccc3c2=O)c1` came in with an MIC of 32 µg/mL (≈ 85.5 µM).
As for `N#Cc1ccc(/C=C/c2nc3ccccc3c(=O)n2-c2ccc3[nH]c(=O)[nH]c3c2)cc1`, the MIC is over 128 µg/mL.
Take `N#Cc1ccc(/C=C/c2nc3ccccc3c(=O)n2-c2cc(C(=O)O)ccn2)cc1`: the MIC was over 128 µg/mL.
In turn, `O=C(O)c1cccc(-n2c(/C=C/c3ccncc3)nc3ccccc3c2=O)c1` yielded an MIC of 64 µg/mL (≈ 173 µM).
Turning to `N#Cc1ccc(/C=C/c2nc3ccccc3c(=O)n2CCC(=O)O)cc1`, the MIC is over 128 µg/mL.
Turning to `O=C(O)c1cccc(-n2c(/C=C/c3cc[nH]c(=O)c3)nc3ccccc3c2=O)c1`, the MIC is over 128 µg/mL.
With `CC(=O)NC[C@H]1CN(c2ccc(N3CCOCC3)c(F)c2)C(=O)O1` [LINEZOLID], the lowest concentration to inhibit growth (MIC) was 1 µg/mL (≈ 2.96 µM).
`N#Cc1ccc(/C=C/c2nc3ccccc3c(=O)n2-c2ccc([N+](=O)[O-])cc2)cc1`: the MIC is over 128 µg/mL.
`N#Cc1ccc(/C=C/c2nc3ccccc3c(=O)n2-c2cccc(C(=O)O)c2O)cc1` returned an MIC of over 128 µg/mL.
Regarding `N#Cc1ccc(/C=C/c2nc3ccccc3c(=O)n2-c2cccc(C(=O)O)c2)cn1`, the MIC is 64 µg/mL (≈ 162 µM).
`O=C(O)c1cccc(-n2c(/C=C/C3CC3)nc3ccccc3c2=O)c1`: the minimal inhibitory concentration (MIC) is over 128 µg/mL.
`N#Cc1ccc(/C=C/c2nc3ccccc3c(=O)n2-c2ccc(F)c(C(=O)O)c2F)cc1`: the MIC was 64 µg/mL (≈ 149 µM).
As for `N#Cc1ccc(/C=C/c2nc3ccccc3c(=O)n2-c2cccc(N)c2)cc1`, the figure is 0.5 µg/mL (≈ 1.37 µM); as for `N#Cc1ccc(/C=C/c2nc3ccccc3c(=O)n2-c2cccnc2)cc1`, over 128 µg/mL.
On to `O=C(O)c1cccc(-n2c(/C=C/c3cncs3)nc3ccccc3c2=O)c1`, for which the minimal inhibitory concentration (MIC) was over 128 µg/mL.
In the case of `CC(C(=O)O)n1c(/C=C/c2ccc(C#N)cc2)nc2ccccc2c1=O` (stereo not given) it was 128 µg/mL (≈ 371 µM); in that of `N#Cc1ccc(/C=C/c2nc3ccccc3c(=O)n2-c2ccc(F)c(C(=O)O)c2)cc1`, 16 µg/mL (≈ 38.9 µM).
Compound `N#Cc1ccc(/C=C/c2nc3ccccc3c(=O)n2-c2cc(O)cc(C(=O)O)c2)cc1` yielded an MIC of over 128 µg/mL.
`COC(=O)c1cccc(-n2c(NCc3ccc(F)cc3)nc3ccccc3c2=O)c1` came in with an MIC of over 128 µg/mL.
`CS(=O)(=O)Nc1cccc(-n2c(/C=C/c3ccc(C#N)cc3)nc3ccccc3c2=O)c1` registered a minimum inhibitory concentration (MIC) of 0.015 µg/mL (≈ 0.0339 µM).
As for `O=C(O)c1cccc(-n2c(/C=C/c3cccs3)nc3ccccc3c2=O)c1`, the MIC stood at 8 µg/mL (≈ 21.4 µM).
Compound `Nc1cccc(-n2c(N3CCCCC3)nc3ccccc3c2=O)c1` gave an MIC of over 128 µg/mL.
On to `N#Cc1ccc(/C=C/c2nc3ccccc3c(=O)n2-c2cc(C(=O)O)ccc2O)cc1`, for which the MIC is over 128 µg/mL.
With `N#Cc1ccc(/C=C/c2nc3ccccc3c(=O)n2-c2cccc(NC(=O)CN3CCOCC3)c2)cc1`, the MIC was found to be 32 µg/mL (≈ 65.1 µM).
As to `N#Cc1ccc(/C=C/c2nc3ccccc3c(=O)n2-c2cccc(C(=O)O)c2F)cc1`, the MIC came out at 8 µg/mL (≈ 19.4 µM).
